Measured values reported in ChEMBL document CHEMBL1150419, “Structure-activity relationships of a peptide inhibitor of the human FcRn:human IgG interaction” (Bioorg Med Chem, 2008).

How the values were obtained:
[1] = biological target: T1, IgG receptor FcRn large subunit p51 (Homo sapiens, UniProt P55899); assay: Inhibition of human IgG binding to soluble human FcRn by ELISA
Procedure, shortened: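 Biotinylated soluble human FcRn immobilized on neutravidin plates, incubated with hIgG (3 nM, constant) and peptide at varying concentrations for 2 h at 37 °C. After washing, bound hIgG detected with peroxidase-conjugated hIgG-specific Fab fragments.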

[2] = biological target: T1, IgG receptor FcRn large subunit p51; assay: Binding affinity to human FcRn at pH 6 by surface plasmon resonance assay
Procedure, shortened: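 Soluble human FcRn coupled to the dextran surface of a CM5 chip; peptide dilutions flowed over the chip. The equilibrium response at each dilution was plotted against concentration and fitted to a steady-state affinity model to give Kd.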

T1 sequence (P55899 whole entry, the tested form may be a part): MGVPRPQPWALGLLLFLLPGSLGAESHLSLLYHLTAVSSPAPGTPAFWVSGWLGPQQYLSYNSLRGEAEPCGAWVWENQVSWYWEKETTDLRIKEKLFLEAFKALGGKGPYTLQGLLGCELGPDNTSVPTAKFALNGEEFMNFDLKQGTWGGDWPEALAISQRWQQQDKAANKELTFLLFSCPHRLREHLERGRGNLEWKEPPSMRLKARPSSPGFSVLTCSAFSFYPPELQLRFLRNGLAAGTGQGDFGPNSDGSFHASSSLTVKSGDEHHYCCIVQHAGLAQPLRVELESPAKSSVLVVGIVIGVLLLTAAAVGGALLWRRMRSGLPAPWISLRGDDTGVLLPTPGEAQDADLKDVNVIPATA

SMILES	IC50 [1] [nM]	Kd [2] [nM]
CC(C)C[C@H](NC(=O)[C@@H](C)NC(=O)[C@@H](C)NC(=O)[C@H](Cc1ccccc1)NC(=O)[C@H](Cc1cnc[nH]1)NC(=O)CNC(=O)[C@@H](NC(=O)[C@H](CS)NC(=O)[C@H](Cc1ccccc1)NC(=O)[C@H](CCCN=C(N)N)NC(=O)[C@@H](N)CCC(N)=O)[C@@H](C)O)C(=O)N[C@@H](Cc1ccc(O)cc1)C(=O)N1CCC[C@H]1C(=O)N[C@@H](CS)C(=O)N[C@@H](CC(N)=O)C(=O)NCC(=O)N1CCC[C@H]1C(=O)O	69000	22000
CC(C)C[C@H](NC(=O)CNC(=O)CNC(=O)[C@H](Cc1ccccc1)NC(=O)[C@H](Cc1cnc[nH]1)NC(=O)[C@@H](C)NC(=O)[C@@H](NC(=O)[C@H](CS)NC(=O)[C@H](Cc1ccccc1)NC(=O)[C@H](CCCN=C(N)N)NC(=O)[C@@H](N)CCC(N)=O)[C@@H](C)O)C(=O)N[C@@H](Cc1ccc(O)cc1)C(=O)N1CCC[C@H]1C(=O)N[C@@H](CS)C(=O)N[C@@H](CC(N)=O)C(=O)NCC(=O)N1CCC[C@H]1C(=O)O	> 125000	> 250000
CC(C)C[C@H](NC(=O)CNC(=O)CNC(=O)[C@H](Cc1ccccc1)NC(=O)[C@H](Cc1cnc[nH]1)NC(=O)CNC(=O)[C@@H](NC(=O)[C@H](CS)NC(=O)[C@H](Cc1ccccc1)NC(=O)[C@H](CCCN=C(N)N)NC(=O)[C@@H](N)CCC(N)=O)[C@@H](C)O)C(=O)N[C@@H](Cc1ccc(O)cc1)C(=O)N1CCC[C@H]1C(=O)N[C@H](CCS)C(=O)N[C@@H](CC(N)=O)C(=O)NCC(=O)N1CCC[C@H]1C(=O)O	21000	3900
CC(C)C[C@H](NC(=O)CNC(=O)CNC(=O)[C@H](Cc1ccccc1)NC(=O)[C@H](Cc1cnc[nH]1)NC(=O)CNC(=O)[C@@H](NC(=O)[C@H](CS)NC(=O)[C@H](Cc1ccccc1)NC(=O)[C@H](CCCN=C(N)N)NC(=O)[C@@H](N)CCC(N)=O)[C@@H](C)O)C(=O)N[C@@H](Cc1ccc(O)cc1)C(=O)N1CCC[C@H]1C(=O)N[C@@H](CS)C(=O)N[C@@H](C)C(=O)NCC(=O)N1CCC[C@H]1C(=O)O	30000	8000

Molecules with a lower IC50 [1], results first:

IC50 [1] [nM]	Kd [2] [nM]	SMILES
2100	59	CC(C)C[C@@H](C(=O)N[C@@H](Cc1ccc(O)cc1)C(=O)N1CCC[C@H]1C(=O)N[C@@H](CS)C(=O)O)N(C)C(=O)CNC(=O)CNC(=O)[C@H](Cc1ccccc1)NC(=O)[C@H](Cc1cnc[nH]1)NC(=O)CNC(=O)[C@@H](NC(=O)[C@@H](NC(=O)[C@H](Cc1ccccc1)NC(=O)[C@@H](N)CCCN=C(N)N)C(C)(C)S)[C@@H](C)O
2000	370	CC(C)C[C@H](NC(=O)CNC(=O)CNC(=O)[C@H](Cc1ccccc1)NC(=O)[C@H](Cc1cnc[nH]1)NC(=O)CNC(=O)[C@@H](NC(=O)[C@@H](NC(=O)[C@H](Cc1ccccc1)NC(=O)[C@H](CCCN=C(N)N)NC(=O)[C@@H](N)CCC(N)=O)C(C)(C)S)[C@@H](C)O)C(=O)N[C@@H](Cc1ccc(O)cc1)C(=O)N1CCC[C@H]1C(=O)N[C@H](C(=O)N[C@@H](CC(N)=O)C(=O)NCC(=O)N1CCC[C@H]1C(=O)O)C(C)(C)S
1600	86	CC(C)C[C@@H](C(=O)N[C@@H](Cc1ccc(O)cc1)C(=O)N1CCC[C@H]1C(=O)N[C@@H](CS)C(=O)N[C@@H](CC(N)=O)C(=O)NCC(=O)N1CCC[C@H]1C(=O)O)N(C)C(=O)CNC(=O)CNC(=O)[C@H](Cc1ccccc1)NC(=O)[C@H](Cc1cnc[nH]1)NC(=O)CNC(=O)[C@@H](NC(=O)[C@@H](NC(=O)[C@H](Cc1ccccc1)NC(=O)[C@H](CCCN=C(N)N)NC(=O)[C@@H](N)CCC(N)=O)C(C)(C)S)[C@@H](C)O
1000	58	CC(C)C[C@H](NC(=O)CN(C)C(=O)CNC(=O)[C@H](Cc1ccccc1)NC(=O)[C@H](Cc1cnc[nH]1)NC(=O)CNC(=O)[C@@H](NC(=O)[C@@H](NC(=O)[C@H](Cc1ccccc1)NC(=O)[C@@H](N)CCCNC(=N)N)C(C)(C)S)[C@@H](C)O)C(=O)N[C@@H](Cc1ccc(O)cc1)C(=O)N1CCC[C@H]1C(=O)N[C@@H](CS)C(=O)O
